Measured values taken from ChEMBL document CHEMBL4689842, “EUbOPEN Chemogenomics Library wave 1” (2021).
“And” between values parts separate entries of the source, which are not always exact repeats. Equal values may be shown once.

System: Fibroblast
Test: Multiplex assay against human fibroblast
Type: toxicity, cell-based
Method in brief: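 Four dyes were applied at seeding to live cells: Hoechst33342, BioTracker Green Microtubule Cytoskeleton Dye, MitoTracker Red and Annexin V Alexa Fluor 680. Imaging after compound addition used a CQ1 microscope at 37°C and 5% CO2. CellPathfinder machine-learning gating then sorted cells into Hoechst high-intensity objects or normal cells, normal cells into healthy, pyknosed or fragmented nuclei, and pyknosed cells into mitotic or apoptotic, with tubulin, mitochondrial-mass and membrane-permeability phenotypes given as per cents of healthy-nucleus cells.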

[1] = 12 h, 1 µM, compound concentration 1 uM, replicate 1
[2] = 12 h, 1 µM, compound concentration 1 uM, replicate 2
[3] = 12 h, 10 µM, compound concentration 10 uM, replicate 1
[4] = 12 h, 10 µM, compound concentration 10 uM, replicate 2
[5] = 24 h, 1 µM, compound concentration 1 uM, replicate 1
[6] = 24 h, 1 µM, compound concentration 1 uM, replicate 2
[7] = 24 h, 10 µM, compound concentration 10 uM, replicate 1
[8] = 24 h, 10 µM, compound concentration 10 uM, replicate 2
[9] = 48 h, 10 µM, compound concentration 10 uM, replicate 1
[10] = 48 h, 10 µM, compound concentration 10 uM, replicate 2

Question: Which “Population Apoptotic (%)” value [1] does the source give for `Cl.O=C(c1ccc(Nc2nccc(-c3cc4ccccc4s3)n2)cc1)N1CCC(N2CCCC2)CC1` here?
Answer: 84%

Question: And the “Population Fragmented Nuclei (%)” value [1]?
Answer: 42%

Question: And the “Population Healthy Nuclei (%)” value [1]?
Answer: 48%

Question: What about the “Population Hoechst High Intensity Objects (%)” value [1] of the same molecule?
Answer: 21%

Question: And the “Population Membrane Permeable-Phenotype (%)” value [1]?
Answer: 4%

Question: And the “Population Mitochondria Different-Phenotype (%)” value [1]?
Answer: 10%

Question: And the “Population Mitotic Cells (%)” value [1]?
Answer: 15%

Question: And the “Population Normal (%)” value [1]?
Answer: 78%

Question: And the “Population Pyknosed Nuclei (%)” value [1]?
Answer: 9%

Question: And the “Population Tubulin-Different-Phenotype (%)” value [1]?
Answer: 14%

Question: What about the “Total Cell Count” value [1] of the same molecule?
Answer: 260

Question: And the “Population Apoptotic (%)” value [2]?
Answer: 55%

Question: And the “Population Fragmented Nuclei (%)” value [2]?
Answer: 53%

Question: What about the “Population Healthy Nuclei (%)” value [2] of the same molecule?
Answer: 32%

Question: And the “Population Hoechst High Intensity Objects (%)” value [2]?
Answer: 36%

Question: And the “Population Membrane Permeable-Phenotype (%)” value [2]?
Answer: 0%

Question: What about the “Population Mitochondria Different-Phenotype (%)” value [2] of the same molecule?
Answer: 9%

Question: And the “Population Mitotic Cells (%)” value [2]?
Answer: 44%

Question: What about the “Population Normal (%)” value [2] of the same molecule?
Answer: 63%

Question: And the “Population Pyknosed Nuclei (%)” value [2]?
Answer: 13%

Question: And the “Total Cell Count” value [2]?
Answer: 102

Question: And the “Population Apoptotic (%)” value [3]?
Answer: 73% and 44%

Question: And the “Population Fragmented Nuclei (%)” value [3]?
Answer: 31% and 33%

Question: What about the “Population Healthy Nuclei (%)” value [3] of the same molecule?
Answer: 16% and 12%

Question: What about the “Population Hoechst High Intensity Objects (%)” value [3] of the same molecule?
Answer: 19% and 12%

Question: What about the “Population Mitochondria Different-Phenotype (%)” value [3] of the same molecule?
Answer: 26% and 36%

Question: What about the “Population Mitotic Cells (%)” value [3] of the same molecule?
Answer: 26% and 55%

Question: And the “Population Normal (%)” value [3]?
Answer: 80% and 87%

Question: What about the “Population Pyknosed Nuclei (%)” value [3] of the same molecule?
Answer: 52% and 53%

Question: And the “Population Tubulin-Different-Phenotype (%)” value [3]?
Answer: 66% and 53%

Question: What about the “Total Cell Count” value [3] of the same molecule?
Answer: 115 and 265

Question: And the “Population Apoptotic (%)” value [4]?
Answer: 93% and 82%

Question: What about the “Population Fragmented Nuclei (%)” value [4] of the same molecule?
Answer: 35% and 54%

Question: And the “Population Healthy Nuclei (%)” value [4]?
Answer: 7% and 10%

Question: And the “Population Hoechst High Intensity Objects (%)” value [4]?
Answer: 21% and 38%

Question: What about the “Population Membrane Permeable-Phenotype (%)” value [4] of the same molecule?
Answer: 50% and 42%

Question: And the “Population Mitochondria Different-Phenotype (%)” value [4]?
Answer: 100% and 57%

Question: And the “Population Mitotic Cells (%)” value [4]?
Answer: 6% and 17%

Question: And the “Population Normal (%)” value [4]?
Answer: 78% and 61%

Question: And the “Population Pyknosed Nuclei (%)” value [4]?
Answer: 57% and 34%

Question: What about the “Population Tubulin-Different-Phenotype (%)” value [4] of the same molecule?
Answer: 100% and 57%

Question: And the “Total Cell Count” value [4]?
Answer: 73 and 108

Question: And the “Population Apoptotic (%)” value [5]?
Answer: 76%

Question: What about the “Population Fragmented Nuclei (%)” value [5] of the same molecule?
Answer: 44%

Question: What about the “Population Healthy Nuclei (%)” value [5] of the same molecule?
Answer: 47%

Question: What about the “Population Hoechst High Intensity Objects (%)” value [5] of the same molecule?
Answer: 23%

Question: And the “Population Membrane Permeable-Phenotype (%)” value [5]?
Answer: 4%

Question: What about the “Population Mitochondria Different-Phenotype (%)” value [5] of the same molecule?
Answer: 3%

Question: And the “Population Mitotic Cells (%)” value [5]?
Answer: 23%

Question: What about the “Population Normal (%)” value [5] of the same molecule?
Answer: 76%

Question: And the “Population Pyknosed Nuclei (%)” value [5]?
Answer: 8%

Question: And the “Population Tubulin-Different-Phenotype (%)” value [5]?
Answer: 10%

Question: What about the “Total Cell Count” value [5] of the same molecule?
Answer: 340

Question: And the “Population Apoptotic (%)” value [6]?
Answer: 0%

Question: What about the “Population Fragmented Nuclei (%)” value [6] of the same molecule?
Answer: 60%

Question: What about the “Population Healthy Nuclei (%)” value [6] of the same molecule?
Answer: 34%

Question: What about the “Population Hoechst High Intensity Objects (%)” value [6] of the same molecule?
Answer: 32%

Question: What about the “Population Membrane Permeable-Phenotype (%)” value [6] of the same molecule?
Answer: 8%

Question: And the “Population Mitochondria Different-Phenotype (%)” value [6]?
Answer: 20%

Question: What about the “Population Mitotic Cells (%)” value [6] of the same molecule?
Answer: 100%

Question: What about the “Population Normal (%)” value [6] of the same molecule?
Answer: 67%

Question: What about the “Population Pyknosed Nuclei (%)” value [6] of the same molecule?
Answer: 5%

Question: What about the “Population Tubulin-Different-Phenotype (%)” value [6] of the same molecule?
Answer: 32%

Question: What about the “Total Cell Count” value [6] of the same molecule?
Answer: 108

Question: What about the “Population Apoptotic (%)” value [7] of the same molecule?
Answer: 71%

Question: And the “Population Fragmented Nuclei (%)” value [7]?
Answer: 43% and 48%

Question: And the “Population Hoechst High Intensity Objects (%)” value [7]?
Answer: 16% and 20%

Question: And the “Population Membrane Permeable-Phenotype (%)” value [7]?
Answer: 33% and 14%

Question: What about the “Population Mitochondria Different-Phenotype (%)” value [7] of the same molecule?
Answer: 22% and 14%

Question: And the “Population Mitotic Cells (%)” value [7]?
Answer: 28%

Question: And the “Population Normal (%)” value [7]?
Answer: 83% and 79%

Question: And the “Population Pyknosed Nuclei (%)” value [7]?
Answer: 46% and 48%

Question: What about the “Population Tubulin-Different-Phenotype (%)” value [7] of the same molecule?
Answer: 66% and 71%

Question: What about the “Total Cell Count” value [7] of the same molecule?
Answer: 112 and 297

Question: What about the “Population Apoptotic (%)” value [8] of the same molecule?
Answer: 88% and 100%

Question: What about the “Population Fragmented Nuclei (%)” value [8] of the same molecule?
Answer: 66% and 26%

Question: What about the “Population Hoechst High Intensity Objects (%)” value [8] of the same molecule?
Answer: 45% and 31%

Question: And the “Population Membrane Permeable-Phenotype (%)” value [8]?
Answer: 50% and 100%

Question: And the “Population Mitotic Cells (%)” value [8]?
Answer: 11% and 0%

Question: And the “Population Normal (%)” value [8]?
Answer: 54% and 68%

Question: What about the “Population Pyknosed Nuclei (%)” value [8] of the same molecule?
Answer: 29% and 58%

Question: And the “Population Tubulin-Different-Phenotype (%)” value [8]?
Answer: 50% and 87%

Question: And the “Total Cell Count” value [8]?
Answer: 105 and 76

Question: And the “Population Apoptotic (%)” value [9]?
Answer: 91%

Question: And the “Population Fragmented Nuclei (%)” value [9]?
Answer: 55%

Question: And the “Population Healthy Nuclei (%)” value [9]?
Answer: 24%

Question: What about the “Population Hoechst High Intensity Objects (%)” value [9] of the same molecule?
Answer: 49%

Question: And the “Population Membrane Permeable-Phenotype (%)” value [9]?
Answer: 33%

Question: And the “Population Mitochondria Different-Phenotype (%)” value [9]?
Answer: 33%

Question: What about the “Population Mitotic Cells (%)” value [9] of the same molecule?
Answer: 8%

Question: And the “Population Normal (%)” value [9]?
Answer: 50%

Question: And the “Population Pyknosed Nuclei (%)” value [9]?
Answer: 19%

Question: What about the “Population Tubulin-Different-Phenotype (%)” value [9] of the same molecule?
Answer: 66%

Question: What about the “Total Cell Count” value [9] of the same molecule?
Answer: 120

Question: And the “Population Apoptotic (%)” value [10]?
Answer: 50%

Question: And the “Population Fragmented Nuclei (%)” value [10]?
Answer: 78%

Question: What about the “Population Healthy Nuclei (%)” value [10] of the same molecule?
Answer: 17%

Question: What about the “Population Hoechst High Intensity Objects (%)” value [10] of the same molecule?
Answer: 50%

Question: What about the “Population Membrane Permeable-Phenotype (%)” value [10] of the same molecule?
Answer: 62%

Question: And the “Population Mitochondria Different-Phenotype (%)” value [10]?
Answer: 12%

Question: What about the “Population Mitotic Cells (%)” value [10] of the same molecule?
Answer: 50%

Question: And the “Population Normal (%)” value [10]?
Answer: 49%

Question: And the “Population Pyknosed Nuclei (%)” value [10]?
Answer: 4%

Question: What about the “Population Tubulin-Different-Phenotype (%)” value [10] of the same molecule?
Answer: 62%

Question: What about the “Total Cell Count” value [10] of the same molecule?
Answer: 93
